Test results: ChEMBL document CHEMBL1145048, “Functionalized glycomers as growth inhibitors and inducers of apoptosis in human glioblastoma cells” (J Med Chem, 2003)

What was measured:
[1] = Glycomer activity determined as growth inhibition of human glioblastoma LN18 cells; assay type: functional, cell-based
Outline: (§1)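 Cells grown 24 h with FCS, then 24 h without FCS, then exposed to glycomers at increasing concentrations in serum-free medium for 24 h. MTT at 0.2 mg/mL was added for the last 2 h, formazan was dissolved in 0.1 N HCl/2-propanol and read at 540 nm. Growth inhibition = treated/control MTT reduction. IC50 is the concentration giving 50% inhibition from dose–response curves. Triplicate, mean ± SD.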

[2] = Glycomer activity determined as growth inhibition of human glioblastoma LNZ308 cells; assay type: functional, cell-based; outline: as §1
[3] = Apoptosis index was determined against human glioblastoma LN18 cells at concentration of 11 uM after total exposure time of 15 hours; assay type: functional, cell-based
Outline: (§2)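 Cells seeded to half confluence in DMEM-10% FCS for 24 h, then held 24 h without FCS before glycomer addition in serum-free medium. At the end of the incubation, histone-associated DNA fragments (mono- and oligonucleosomes) in still-adherent cells were measured by photometric ELISA (absorbance 405 nm). Apoptosis index = absorbance of treated / untreated wells, untreated set at 1.00. Done in triplicate.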

[4] = Efficacy index was evaluated as ratio of apoptosis index to MTT reduction for human glioblastoma LN18 cells at 0 uM concentration; assay type: functional, cell-based
Outline: (§3)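 Cells grown 24 h with FCS, then deprived of FCS for 10 h, then exposed to glycomers for 12 h. In adherent cells, MTT reduction (540 nm), [3H]-thymidine incorporation (cpm) and nucleosome-fragment apoptosis index (treated vs control) were measured. Efficacy index = ratio of thymidine incorporation or apoptosis index to MTT reduction.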

[5] = Efficacy index was evaluated as ratio of apoptosis index to MTT reduction for human glioblastoma LN18 cells at 11.3 uM concentration; assay type: functional, cell-based; outline: as §3
[6] = Efficacy index was evaluated as ratio of apoptosis index to MTT reduction for human glioblastoma LN18 cells at 22.5 uM concentration; assay type: functional, cell-based; outline: as §3
[7] = Efficacy index was evaluated as ratio of apoptosis index to MTT reduction for human glioblastoma LN18 cells at 4.5 uM concentration; assay type: functional, cell-based; outline: as §3
[8] = Efficacy index was evaluated as ratio of inhibition of DNA synthesis (3HT incorporation) to inhibition of growth(MTT) for human glioblastoma LN18 cells at 0 uM concentration; assay type: functional, cell-based; outline: as §3
[9] = Efficacy index was evaluated as ratio of inhibition of DNA synthesis (3HT incorporation) to inhibition of growth(MTT) for human glioblastoma LN18 cells at 11.3 uM concentration; assay type: functional, cell-based; outline: as §3
[10] = Efficacy index was evaluated as ratio of inhibition of DNA synthesis (3HT incorporation) to inhibition of growth(MTT) for human glioblastoma LN18 cells at 22.5 uM concentration; assay type: functional, cell-based; outline: as §3
[11] = Efficacy index was evaluated as ratio of inhibition of DNA synthesis (3HT incorporation) to inhibition of growth(MTT) for human glioblastoma LN18 cells at 4.5 uM concentration; assay type: functional, cell-based; outline: as §3
[12] = Efficacy index was evaluated as ratio of apoptosis index to MTT reduction for human glioblastoma LNZ308 cells at 0 uM concentration; assay type: functional, cell-based; outline: as §3
[13] = Efficacy index was evaluated as ratio of apoptosis index to MTT reduction for human glioblastoma LNZ308 cells at 11.3 uM concentration; assay type: functional, cell-based; outline: as §3
[14] = Efficacy index was evaluated as ratio of apoptosis index to MTT reduction for human glioblastoma LNZ308 cells at 22.5 uM concentration; assay type: functional, cell-based; outline: as §3
[15] = Efficacy index was evaluated as ratio of apoptosis index to MTT reduction for human glioblastoma LNZ308 cells at 4.5 uM concentration; assay type: functional, cell-based; outline: as §3
[16] = Apoptosis index was determined against human glioblastoma LNZ308 cells at concentration of 11 uM after total exposure time of 15 hours; assay type: functional, cell-based; outline: as §2
[17] = Efficacy index was evaluated as ratio of inhibition of DNA synthesis (3HT incorporation) to inhibition of growth(MTT) for human glioblastoma LNZ308 cells at 11.3 uM concentration; assay type: functional, cell-based; outline: as §3
[18] = Efficacy index was evaluated as ratio of inhibition of DNA synthesis (3HT incorporation) to inhibition of growth(MTT) for human glioblastoma LNZ308 cells at 22.5 uM concentration; assay type: functional, cell-based; outline: as §3
[19] = Apoptosis index was determined against human glioblastoma LN18 cells at concentration of 25 uM after total exposure time of 24 hours; assay type: functional, cell-based; outline: as §2
[20] = Apoptosis index was determined against human glioblastoma LNZ308 cells at concentration of 25 uM after otal exposure time of 24 hours; assay type: functional, cell-based; outline: as §2
[21] = Apoptosis index was determined against human glioblastoma LNZ308 cells at concentration of 25 uM after total exposure time of 24 hours; assay type: functional, cell-based; outline: as §2
[22] = Apoptosis index was determined against human glioblastoma LN18 cells at 25 uM after total exposure time of 24 hours; assay type: functional; outline: as §2
[23] = Apoptosis index was determined against human glioblastoma LNZ308 cells at 25 uM after total exposure time of 24 hours; assay type: functional; outline: as §2

Structure (SMILES): C=CCO[C@H]1[C@H](O)[C@H](COS(=O)(=O)c2cccc(C(F)(F)F)c2)O[C@@H](Oc2ccc(I)cc2)[C@H]1OC(=O)CCc1ccccc1
- IC50 ([1]; Homo sapiens, LN-18): > 50 µM
- IC50 ([2]; Homo sapiens, LNZ308): > 50 µM

Structure (SMILES): CCCC(=O)O[C@@H]1[C@H](Oc2ccc(I)cc2)O[C@@H](COCc2ccccc2)[C@@H](O)[C@@H]1OC
- IC50 ([1]; Homo sapiens, LN-18): > 50 µM
- IC50 ([2]; Homo sapiens, LNZ308): > 50 µM

Structure (SMILES): CCCC(=O)O[C@@H]1[C@H](Oc2ccc(I)cc2)O[C@@H](COCc2ccccc2)[C@@H](O)[C@@H]1OCCO
- IC50 ([1]; Homo sapiens, LN-18): > 50 µM
- IC50 ([2]; Homo sapiens, LNZ308): > 50 µM

Structure (SMILES): C=CCO[C@H]1[C@H](O)[C@H](COCc2ccccc2)O[C@@H](Oc2ccc(Br)cc2)[C@H]1OC(=O)CCC
- IC50 ([1]; Homo sapiens, LN-18): > 50 µM
- IC50 ([2]; Homo sapiens, LNZ308): > 50 µM

Structure (SMILES): C=CCOC1C(O)C(CNS(=O)(=O)c2cccc(C(F)(F)F)c2)OC(Oc2ccc(I)cc2)C1OC(=O)CC (stereo unspecified)
- Apoptosis index [3]: 0.98
- Efficacy index [4]: 0.93
- Efficacy index [5]: 1.63
- Efficacy index [6]: 8.43
- Efficacy index [7]: 0.88
- Efficacy index [8]: 16.2
- Efficacy index [9]: 0.07
- Efficacy index [10]: 0.47
- Efficacy index [11]: 3.11
- Efficacy index [12]: 0.95
- Efficacy index [13]: 1.81
- Efficacy index [14]: 6.18
- Efficacy index [15]: 0.72
- Apoptosis index [16]: 1.45
- Efficacy index [17]: 0.64
- Efficacy index [18]: 0.35

Structure (SMILES): C=CCO[C@H]1[C@H](O)[C@H](COS(=O)(=O)c2cccc(C(F)(F)F)c2)O[C@@H](Oc2ccc(I)cc2)[C@H]1OC(=O)CCC (stereo in doubt; 8c) [listing 1 of 2 here]
- Apoptosis index [19]: 0.44
- Apoptosis index [20]: 0.41

Structure (SMILES): C=CCOC1C(O)C(CNS(=O)(=O)c2cccc(C(F)(F)F)c2)OC(Oc2ccc(I)cc2)C1OC(=O)C(C)C (stereo unspecified)
- IC50 ([1]; Homo sapiens, LN-18): 12.5 µM
- IC50 ([2]; Homo sapiens, LNZ308): 7.5 µM

Structure (SMILES): CCCO[C@@H]1[C@H](O)[C@H](Oc2ccccc2)O[C@@H](COCc2ccccc2)[C@H]1O
- Apoptosis index [19]: 1.29
- IC50 ([1]; Homo sapiens, LN-18): > 50 µM
- IC50 ([2]; Homo sapiens, LNZ308): > 50 µM

Structure (SMILES): C=CCO[C@H]1[C@H](O)[C@H](COCc2ccccc2)O[C@@H](Oc2ccc(I)cc2)[C@H]1OC(=O)C(C)C
- IC50 ([1]; Homo sapiens, LN-18): > 50 µM
- IC50 ([2]; Homo sapiens, LNZ308): > 50 µM

Structure (SMILES): C=CCO[C@@H]1[C@H](O)[C@H](Oc2ccc(I)cc2)O[C@@H](COS(=O)(=O)c2cccc(C(F)(F)F)c2)[C@H]1O
- IC50 ([1]; Homo sapiens, LN-18): 21 µM
- IC50 ([2]; Homo sapiens, LNZ308): 19 µM

Structure (SMILES): C=CCO[C@H]1[C@H](O)[C@H](COCc2ccccc2)O[C@@H](Oc2ccc(I)cc2)[C@H]1OC(=O)CCC
- Apoptosis index [19]: 1.6
- IC50 ([1]; Homo sapiens, LN-18): 7.5 µM
- Apoptosis index [21]: 2.27
- IC50 ([2]; Homo sapiens, LNZ308): 11.5 µM

Structure (SMILES): C=CCO[C@H]1[C@H](O)[C@H](COS(=O)(=O)c2cccc(C(F)(F)F)c2)O[C@@H](Oc2ccc(I)cc2)[C@H]1OC(=O)CCC (stereo in doubt; 8c) [listing 2 of 2 here]
- IC50 ([1]; ln18): 43 µM
- IC50 ([2]; lnz308): 41 µM

Structure (SMILES): C=CCO[C@@H]1[C@H](OC(=O)CC)[C@H](Oc2ccc(I)cc2)O[C@@H](COS(=O)(=O)c2cccc(C(F)(F)F)c2)[C@H]1OCc1ccc(OC)cc1
- IC50 ([1]; Homo sapiens, LN-18): > 50 µM
- IC50 ([2]; Homo sapiens, LNZ308): > 50 µM

Structure (SMILES): C=CCO[C@H]1[C@H](O)[C@H](COS(=O)(=O)c2cccc(C(F)(F)F)c2)O[C@@H](Oc2ccc(I)cc2)[C@H]1OC(=O)C(C)C
- Apoptosis index [22]: 1.1
- IC50 ([1]; Homo sapiens, LN-18): 12.5 µM
- Apoptosis index [23]: 1.09
- IC50 ([2]; Homo sapiens, LNZ308): 8.5 µM

Structure (SMILES): C=CCOC1C(O)C(CNS(=O)(=O)c2cccc(C(F)(F)F)c2)OC(Oc2ccc(I)cc2)C1OC(=O)CCC (stereo in doubt; 17a)
- IC50 ([1]; ln18): 25 µM
- IC50 ([2]; lnz308): 26 µM

Structure (SMILES): CCCC(=O)O[C@@H]1[C@H](Oc2ccc(I)cc2)O[C@@H](COS(=O)(=O)c2cccc(C(F)(F)F)c2)[C@@H](O)[C@@H]1OC
- IC50 ([1]; Homo sapiens, LN-18): 26 µM
- IC50 ([2]; Homo sapiens, LNZ308): 22 µM
